FAK inh – inhibitors of human focal adhesion kinase; 97,000 compounds, 0.84% hits; inhibition, %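 (tested at 7 µM)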; Q05397; biochemical FAK kinase activity assay; AID 727; in the data active = inhibition above about 19%;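 also: 0% = DMSO and 100% = reference compound high control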
PLK1 inh – blocks human PLK1 kinase activity; P53350; recombinant PLK1 kinase, TR-FRET peptide phosphorylation; inhibition, % at 10 µM; 97,000 compounds, 0.53% hits; AID 619;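 active = inhibition of 50% or more in the single-concentration screen; inactive = inhibition below 50%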;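 also: 0% = DMSO max control and 100% = H-89 dihydrochloride min control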
Target sequence (P53350 whole entry, looked up): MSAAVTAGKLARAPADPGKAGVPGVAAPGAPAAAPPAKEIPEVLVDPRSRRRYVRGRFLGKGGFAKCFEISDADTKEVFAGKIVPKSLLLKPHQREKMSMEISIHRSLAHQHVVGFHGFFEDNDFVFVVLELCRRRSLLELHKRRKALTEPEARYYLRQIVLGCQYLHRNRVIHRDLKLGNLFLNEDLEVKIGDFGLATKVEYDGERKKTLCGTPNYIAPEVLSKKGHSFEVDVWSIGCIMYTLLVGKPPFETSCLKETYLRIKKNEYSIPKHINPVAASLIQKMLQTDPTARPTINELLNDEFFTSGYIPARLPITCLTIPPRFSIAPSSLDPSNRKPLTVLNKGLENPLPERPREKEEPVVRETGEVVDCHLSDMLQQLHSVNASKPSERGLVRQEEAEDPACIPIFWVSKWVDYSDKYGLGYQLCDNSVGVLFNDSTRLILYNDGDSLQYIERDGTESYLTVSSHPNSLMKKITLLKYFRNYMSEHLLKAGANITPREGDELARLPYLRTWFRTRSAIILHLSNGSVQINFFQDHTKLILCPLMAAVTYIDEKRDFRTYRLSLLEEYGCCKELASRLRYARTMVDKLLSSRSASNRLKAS
Rev-RRE block – inhibitors of HIV-1 Rev-RRE RNA interaction. Rev peptide-RRE RNA binding, FRET. 97,000 compounds, 0.79% hits. inhibition, % at 8 µM. P05866. AID 704;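 active = inhibition above the screen-wide mean plus 3 SD, cut at about 35% in these data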;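 also: 0% = median DMSO wells and 100% = median Neomycin B control wells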
Target sequence (P05866 whole entry, looked up): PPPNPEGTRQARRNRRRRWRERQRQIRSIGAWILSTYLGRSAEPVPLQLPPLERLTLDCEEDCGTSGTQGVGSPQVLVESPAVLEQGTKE
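Test system: Cy5-tagged RRE RNA duplex with fluorescein-tagged Rev peptide; Probe or stimulus: labelled Rev peptide; Schedule: 5 min preincubation and 15 min binding, 25 °C; Signal: FRET fluorescence readout; Evaluation: % inhibition from 671/540 nm acceptor-to-donor ratio, scaled between controls; Control set: DMSO and neomycin B.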
hDAT+cocaine – human DAT dopamine uptake with cocaine, either direction; LLC-PK1 hDAT cells, [14C]-dopamine uptake with cocaine IC80; actives deviate in either direction; 110,000 compounds, 1.3% hits; Q01959; AID 449768; B-score at 10 µM;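 active = Z score or B-score, a plate-position-corrected score, falls beyond the plate's 99.7% confidence bounds, in either direction; inactive = both scores lie inside the 99.7% bounds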;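 also: scored against the spread of the other compound wells on the same plate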
Plk1 PBD FP – inhibitors of human Plk1 polo box domain binding; Plk1 PBD phosphopeptide binding, fluorescence polarization; inhibition, %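 (tested at about 20 µM)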; 97,000 compounds, 0.13% hits; P53350; in the data active = inhibition above about 34%, passing the limit was not always enough
EphB4 antag – blocks human EphB4 binding to ephrin-B2; inhibition, % at 7 µM; EphB4 LBD / TNYL-RAW-Alexa532 peptide, fluorescence polarization; 97,000 compounds, 0.15% hits; P54760;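 active = inhibition above the screen-wide mean inhibition plus 3 SD, cut at about 15% in these data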;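 also: 0% = DMSO wells and 100% = excess unlabeled TNYL-RAW peptide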
* = called active by the depositor; nt = not tested or not shown; ! = not confirmed by another sample; [ ] = remark or other dose. A selection: hits, their analogues and other compounds. The true share with any hit is near 3.2%.

SMILES | FAK inh | PLK1 inh | Rev-RRE block | hDAT+cocaine | Plk1 PBD FP | EphB4 antag
COc1ccc(C)cc1NC(=O)C(=O)NCc1ccncc1 | -6.7 | -10.0 | 0.3 | 0.302 | -0.6 | -4.8
C#Cc1ccc([C@H]2C=C(C(=O)NCc3nc4ccccc4[nH]3)O[C@@H](OCC)[C@@H]2CCCO)cc1 | nt | nt | nt | 4.18* | nt | nt
CNC(=S)NNC(=O)COc1cccc(C)c1C | -0.7 | -15.7 | 0.7 | 0.366 | 5.0 | 4.9
Cc1cc(NC(=O)c2ccco2)ncc1NC(=O)CCc1ccccc1 | 0.8 | -5.4 | 2.1 | -1.41 | 2.4 | -4.3
CCCOc1ccc(CC(=O)NCC2(c3ccccc3)CCOCC2)cc1OC | 0.5 | -10.9 | 1.1 | -1.01 | -15.8 | -0.5
CCOC(=O)N1CCN(c2ncnc3c2[nH]c2ccc(OC)cc23)CC1 | 1.9 | -5.8 | 7.6 | 3.49* | -4.7 | 1.8
Cc1ccccc1NC(=O)CSc1nnc(-c2ccco2)c(-c2ccco2)n1 | 15.2 | -6.7 | 10.8 | nt | -1.2 | 3.7
CCOC(=O)c1oc2ccccc2c1CN1CCN(c2ccccc2)CC1 | 1.1 | 1.5 | 2.5 | -0.744 | 8.4 | -1.6
N#CC1=C(N)SC(N)=C(C#N)C1c1ccoc1 | -1.2 | -0.7 | 85.8*[fluorescence artefact?] | 0.0202 | -50.8 | -1.3
O=C(NCc1ccc2c(c1)OCO2)c1ccc(-c2ccc(Cl)cc2)o1 | -2.0 | 0.4 | 5.5 | 2.36* | -13.5 | 1.5
CC1=NC(C(F)(F)F)(C(F)(F)F)C(C#N)=C(C)N1 | 0.8 | -0.2 | 8.5 | -3.85* | 8.8 | 1.5
Cc1oc(-c2cccc(Cl)c2)nc1CN1CCCC(C(=O)NC(C)c2ccc3c(c2)OCCO3)C1 (stereo unspecified) | 1.2 | 56.0* | 3.7 | nt | 4.4 | -7.0
O=c1[nH]c2ccccc2c(O)c1-c1ccccc1 | nt | nt | nt | -0.763 | nt | nt
CCN(CC)C(=O)Nc1c(C)n(C)n(-c2ccccc2)c1=O | 0.8 | 54.7* | 5.2 | -0.0156 | 14.4 | 1.0
CCN(CC)c1ccc(/C=C(/C#N)c2nc3ccc(C)cc3[nH]2)c(OC(C)C)c1 | 2.5 | -67.2 | 138.1*[fluorescence artefact?] | -0.269 | -191.8 | -1.4
Cc1sc2nc(CN(Cc3ccccc3)C(=O)NC3CCCCC3)[nH]c(=O)c2c1C | 1.0 | 50.3* | 8.2 | 0.314 | -9.3 | -4.3
CCOc1ccc(Br)cc1C1C(C(=O)OC)=C(N)Oc2cc(N(C)C)ccc21 (stereo unspecified) | 1.6 | -4.6 | 38.4* | -0.34 | -1.8 | 0.3
COC(=O)c1ccc(CNC(=O)/C=C/c2cc([N+](=O)[O-])ccc2OC(F)F)cc1 | -0.6 | -8.2 | -1.9 | -0.149 | -10.1 | -0.2
O=C(Cn1c(SCC(=O)NC2CCCC2)nnc1-c1ccncc1)Nc1ccc2c(c1)OCO2 | -1.4 | -5.8 | 3.4 | 1.46 | -13.6 | -8.8
CCO[C@@H]1OC(C(=O)N2CCN(Cc3ccc4c(c3)OCO4)CC2)=C[C@H](c2cn(C(C)=O)c3ccccc23)[C@H]1CCCO | nt | nt | nt | 2.14* | nt | nt
CC[C@@H]1CC=C[C@H]2[C@H]1C(=O)N(Cc1ccccc1)[C@H]2c1cc(C)ccc1F | nt | nt | nt | 0.0659 | nt | nt
CCN1CCC2(CC1)C(C#N)=C(N)Oc1c2sc2nc(C)cc(C)c12 | -0.5 | -4.6 | 65.8* | 0.039 | 15.4 | -2.0
COc1ccc(-c2cc(C(F)F)n3ncc(C(=O)N4CCN(C(=O)c5ccco5)CC4)c3n2)cc1 | nt | nt | nt | 1.75 | nt | nt
Cc1ccccc1C(=O)N1CCC(C(=O)Nc2ccc3c(c2)OCCO3)CC1 | 0.2 | -1.6 | -3.7 | -0.047 | 20.6 | -1.4
O=C(Nc1ccc(O)c2c(=O)cc(-c3cccc(Cl)c3)oc12)c1ccccc1Cl | nt | nt | nt | -0.0848 | nt | nt
SMILES | FAK inh | PLK1 inh | Rev-RRE block | hDAT+cocaine | Plk1 PBD FP | EphB4 antag
CCOC(=O)CCCNC(=O)COC(=O)c1ccc(O)cc1 | -0.3 | -9.5 | 6.0 | 2.48* | -39.6 | -2.4
COc1ccc(NC(=S)NC(NC(=O)c2cccc(C)c2)C(Cl)(Cl)Cl)c([N+](=O)[O-])c1 (stereo unspecified) | 1.6 | -8.6 | 2.9 | -1.09 | 6.2 | -2.6
COc1ccc(/C=N/NC(=O)c2[nH]ncc2Br)c(OC)c1 | 16.2 | -13.7 | 0.5 | 0.131 | 26.8 | -8.3
CCN(CC)C(=O)Oc1ccc2c(=O)c(-c3ccc(OC)cc3)c(C)oc2c1 | 3.0 | -6.0 | 2.7 | 3.22* | 6.4 | 0.6
CCOC(=O)C1=C(c2ccccc2)N=c2s/c(=C\c3cccc(O)c3)c(=O)n2C1c1cccs1 (stereo unspecified) | 9.7 | 1.2 | 8.7 | nt | -4.2 | -6.2
CCN(CC)C(=O)CSc1nc2cccnc2n1-c1ccccc1OC | 3.0 | -6.6 | 5.9 | -1.21 | -16.9 | 3.7
Cc1cc(=O)oc(C)c1C(=O)NCC(C)NC(=O)c1c(C)cc(=O)oc1C (stereo unspecified) | -1.0 | -2.6 | 2.8 | 3.16* | -22.5 | -8.5
O=P(CCCCCCCCCP(=O)(c1ccccc1)c1ccccc1)(c1ccccc1)c1ccccc1 | 5.5 | -4.9 | 7.3 | 2.91* | -9.6 | 3.1
COc1ccc(CCNC(=O)c2cc(-c3ccccc3O)n[nH]2)cc1OC | -4.4 | -0.8 | 4.6 | -9.55* | -11.9 | -3.7
CC(=O)c1cccc(NC(=O)CCS(=O)(=O)c2cccc3nsnc23)c1 | -0.9 | -0.8 | 8.4 | 2.49* | 6.9 | 6.8
Cn1c2ccccc2c(=O)c2c(=O)n(C3CCCCC3)c(-c3cccs3)nc21 | 5.7 | -11.3 | 19.4 | -0.765 | 0.3 | 1.5
CC(=O)n1cc([C@H]2C=C(C(=O)N3CCN(Cc4ccc5c(c4)OCO5)CC3)O[C@@H](OCCCCO)C2)c2ccccc21 | nt | nt | nt | 2.49* | nt | nt
CCOc1cc(C=O)ccc1OCCSc1ccc(Cl)cc1 | -2.3 | -5.8 | 10.7 | -1.27 | 4.4 | 0.8
O=C(CSc1nc2ccccc2c(=O)n1Cc1ccco1)NCc1ccco1 | 1.3 | -6.8 | -0.9 | 0.215 | 4.8 | -3.1
COc1cccc(-c2cn3nc(C)c(C)nc3n2)c1 | 2.9 | -8.8 | 39.7* | 0.977 | -18.6 | 0.4
Fc1ccccc1CSc1nc2ncc(Br)cc2[nH]1 | 5.3 | -10.5 | 15.2 | 0.693 | 7.0 | -2.5
Nn1c(SCC(=O)NCCC2=CCCCC2)nnc1C(F)(F)F | -0.6 | -13.3 | 3.6 | -1.1 | -4.8 | 4.3
CCN(CC)S(=O)(=O)c1ccc2c3c(cccc13)C(=O)N2 | nt | nt | nt | 2.54* | nt | nt
OCCNc1cc(-n2nc(-c3ccccc3)cc2-c2ccccc2)ncn1 | -1.0 | -0.5 | 7.1 | 3.71* | 16.4 | -6.7
CC(=O)c1ccc(NC(=O)CSCCO)cc1 | 0.8 | -9.8 | 2.5 | -0.897 | -12.2 | 4.2
CC1(C)Cc2ccccc2-c2nnc(SCC(=O)Nc3nc4ccccc4s3)n21 | 0.0 | -4.3 | 4.5 | -0.534 | -11.3 | 17.8*
CCNc1ccc(Br)cc(C(=O)/C=C/c2c(Cl)cccc2Cl)c1=O | 1.7 | -4.9 | 88.7*[fluorescence artefact?] | -0.143 | -13.9 | 1.3
Oc1c(C=NCc2ccc(F)cc2)[nH]c2ccc(Br)c(Cl)c12 | 0.6 | -7.1 | 99.0*[fluorescence artefact?] | -0.26 | -17.9 | 6.3
Cc1cccn2c(=O)c(C=NCc3ccccc3)c(NCCO)nc12 | 11.8 | -11.1 | 4.8 | 1.79 | -18.9 | -0.1

Assay outcomes deposited in PubChem by several laboratories.
